Experimental data pooled from the literature.
Each line is one published result; the experiments were not run side by side.
Target: Mitogen-activated protein kinase kinase kinase 12 (MAP3K12, Homo sapiens, UniProt Q12852)
Sequence (Q12852 1-859, as in one of the studies): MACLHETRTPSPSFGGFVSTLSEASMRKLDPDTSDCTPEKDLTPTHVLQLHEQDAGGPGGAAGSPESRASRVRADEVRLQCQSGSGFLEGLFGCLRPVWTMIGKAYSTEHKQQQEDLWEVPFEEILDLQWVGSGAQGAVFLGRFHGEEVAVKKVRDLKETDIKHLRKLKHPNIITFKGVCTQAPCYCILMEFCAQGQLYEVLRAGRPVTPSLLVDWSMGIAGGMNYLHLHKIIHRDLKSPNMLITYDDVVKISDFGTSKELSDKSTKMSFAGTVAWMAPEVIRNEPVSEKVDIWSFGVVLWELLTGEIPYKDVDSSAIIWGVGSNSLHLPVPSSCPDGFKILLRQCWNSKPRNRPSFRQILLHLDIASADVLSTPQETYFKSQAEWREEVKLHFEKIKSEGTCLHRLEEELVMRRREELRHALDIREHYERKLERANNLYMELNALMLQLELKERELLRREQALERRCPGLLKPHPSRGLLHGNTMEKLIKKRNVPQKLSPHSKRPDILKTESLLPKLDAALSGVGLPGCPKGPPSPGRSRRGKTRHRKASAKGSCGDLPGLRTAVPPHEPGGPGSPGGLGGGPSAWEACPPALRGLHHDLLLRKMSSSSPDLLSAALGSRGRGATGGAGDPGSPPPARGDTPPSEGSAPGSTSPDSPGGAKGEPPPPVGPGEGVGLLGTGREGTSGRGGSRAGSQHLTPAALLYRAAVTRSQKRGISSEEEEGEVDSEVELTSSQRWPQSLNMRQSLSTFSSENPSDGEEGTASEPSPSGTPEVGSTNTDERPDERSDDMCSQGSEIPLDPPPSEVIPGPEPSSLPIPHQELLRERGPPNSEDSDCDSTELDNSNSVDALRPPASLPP

Compound	read-out	method	concentration	remaining binding
O=C(NS(=O)(=O)c1ccc(NCC2CCOCC2)c([N+](=O)[O-])c1)c1ccc(N2CCN(Cc3ccc(C(F)(F)F)cc3-c3ccc(Cl)cc3)CC2)cc1Oc1cnc2[nH]ccc2c1	cell-free assay	competition with immobilised ligand	1 µM	100%
F[C@@H]1CCN(c2nccc(-c3cnn4ncccc34)n2)C1	binding		1 µM	100%
O=C(NCCCN1CCOCC1)c1ccc(Nc2nccc(-c3cc4ccccc4s3)n2)cc1	binding	competition with immobilised ligand	1 µM	54%
CN([C@@H]1CCc2c(CC(=O)O)c3ccccc3n2C1)S(=O)(=O)c1ccc(F)cc1	cell-free assay	competition with immobilised ligand	1 µM	100%
FC(F)(F)Oc1cccc(-c2cnc3ccc(-c4ccncc4)nn23)c1	cell-free assay	competition with immobilised ligand	5 µM	45%
FC(F)(F)c1ccc2c(c1)nc(-c1cccnc1)n2C1CC1	cell-free assay	competition with immobilised ligand	1 µM	100%
O=C(c1ccc(Nc2nccc(-c3cc4ccccc4s3)n2)cc1)N1CCC(N2CCCC2)CC1	binding	competition with immobilised ligand	1 µM	28%
CNC(=O)[C@@H]1CC[C@@H](n2c(-c3ccc4cnccc4c3)nc3ccc(C(=O)NCc4cccc(C(N)=O)c4)cc32)C1	binding	competition with immobilised ligand	1 µM	100%
CN1CCN(c2cnc3c(C4CCN(C(=O)c5ccc(OC(F)(F)F)cc5N)CC4)ncnc3c2)CC1	cell-free assay	competition with immobilised ligand	1 µM	100%
C[C@H]1CCN(c2nccc(-c3cnn4ncccc34)n2)C1	binding		1 µM	100%
c1cncc(-c2cccc(Nc3nccc(NC4CCCCC4)n3)c2)c1	binding	competition with immobilised ligand	10 µM	67%
Cc1cnn2ncc(-c3ccnc(N(C)C)n3)c2c1	binding		1 µM	83%
CNCc1ccccc1-c1csc([C@H](C)Nc2nc(C)nc3cc(OC)c(OC)cc23)c1	cell-free assay	competition with immobilised ligand	1 µM	97%
O=C(NCC1CCOCC1)c1n[nH]cc1NC(=O)c1c(F)cccc1F	binding	competition with immobilised ligand	1 µM	85%
CN(C)c1ncc(F)c(-c2cnn3ncccc23)n1	binding		1 µM	72%
O=C(c1ccc(Nc2ncc(Cl)c(-c3cc4ccccc4s3)n2)cc1)N1CCC(N2CCCC2)CC1	binding	competition with immobilised ligand	1 µM	6.9%
CN(C)c1nccc(-c2cnc3ncccn23)n1	binding		1 µM	67%
COc1ncc2cc3ccccc3nc2c1C#N	cell-free assay	competition with immobilised ligand	5 µM	81%
c1cnn2ncc(-c3ccnc(N4CCC45COC5)n3)c2c1	binding		1 µM	74%
CC(=O)C1=C(C)N(c2cccc(C(F)(F)F)c2)C(=O)N[C@@H]1c1ccc(C#N)nc1	cell-free assay	competition with immobilised ligand	1 µM	86.8%
